# Activity calls are given as the source filed them. The calls are words filed in the database; no cut-off is given here.
# Assays:
# [1] = tested on: Moraxella catarrhalis; test: Antibacterial activity against Moraxella catarrhalis by microbroth technology; assay type: functional
# Summary of the method: (§1)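 MIC determined by broth microdilution, reported in µg/mL.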
# [2] = target: T1, Amine oxidase [flavin-containing] A (Homo sapiens, UniProt P21397); test: Inhibition of human recombinant MAOA
# T1 sequence (P21397 whole entry): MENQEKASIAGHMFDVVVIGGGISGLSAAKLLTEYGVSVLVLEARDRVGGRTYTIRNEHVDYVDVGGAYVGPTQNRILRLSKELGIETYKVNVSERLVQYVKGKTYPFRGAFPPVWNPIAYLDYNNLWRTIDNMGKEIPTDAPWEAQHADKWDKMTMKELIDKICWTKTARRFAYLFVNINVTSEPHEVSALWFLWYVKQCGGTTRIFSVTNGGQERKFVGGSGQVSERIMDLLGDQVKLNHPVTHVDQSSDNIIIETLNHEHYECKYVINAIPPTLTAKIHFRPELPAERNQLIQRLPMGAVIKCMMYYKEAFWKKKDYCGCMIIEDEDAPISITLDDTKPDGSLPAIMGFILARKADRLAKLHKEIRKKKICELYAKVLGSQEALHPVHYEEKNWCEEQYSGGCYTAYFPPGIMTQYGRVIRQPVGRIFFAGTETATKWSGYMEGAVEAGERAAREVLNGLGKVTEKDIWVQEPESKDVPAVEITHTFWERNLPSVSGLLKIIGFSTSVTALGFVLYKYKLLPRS
# [3] = tested on: Staphylococcus aureus; test: Antibacterial activity against Staphylococcus aureus UC76 in po dosed CD1 mouse systemic infection model assessed as mortality after 7 days; assay type: functional
# [4] = Clearance in Sprague-Dawley rat at 10 mg/kg, iv; assay type: ADME, organism-based; design: dose 10 mg/kg, route intravenous; settings: in vivo
# [5] = AUC in Sprague-Dawley rat at 20 mg/kg, po; assay type: ADME, organism-based, Plasma; design: dose 20 mg/kg, route oral; settings: Sprague-Dawley, plasma
# [6] = Volume of distribution at steady state in Sprague-Dawley rat at 10 mg/kg, iv; assay type: ADME, organism-based; design: dose 10 mg/kg, route intravenous; settings: in vivo, read-out: Vdss
# [7] = tested on: Staphylococcus aureus; test: Antibacterial activity against levofloxacin-oxacillin-resistant Staphylococcus aureus UC76 SA1 by micro-broth technology; assay type: functional
# Summary of the method: (§2)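 Drug-resistant panel strains (levofloxacin/oxacillin-resistant S. aureus, levofloxacin/penicillin-resistant S. pneumoniae, vancomycin-resistant E. faecalis and E. faecium). Broth microdilution MIC in µg/mL; value reported as MIC90 across the strains of each resistant group.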
# [8] = Cmax in Sprague-Dawley rat at 20 mg/kg, po; assay type: ADME, organism-based; design: dose 20 mg/kg, route oral; settings: in vivo
# [9] = tested on: Escherichia coli; test: Inhibition of protein synthesis in Escherichia coli by cell-free transcription-translation assay; assay type: functional
# Summary of the method: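 E. coli cell-free coupled transcription/translation run in microtiter format with a luciferase reporter; luminescence was the read-out for protein synthesis.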
# [10] = Half life in Sprague-Dawley rat at 20 mg/kg, po; assay type: ADME, organism-based; design: dose 20 mg/kg, route oral; settings: in vivo
# [11] = tested on: Streptococcus pneumoniae; test: Antibacterial activity against levofloxacin-penicillin-resistant Streptococcus pneumoniae SV1 SP3 by microbroth technology; assay type: functional; summary of the method: as §2
# [12] = tested on: Enterococcus faecium; test: Antibacterial activity against vancomycin-resistant Enterococcus faecium by micro-broth technology; assay type: functional; summary of the method: as §2
# [13] = tested on: Enterococcus faecalis; test: Antibacterial activity against vancomycin-resistant Enterococcus faecalis MGH2 EF1 by microbroth technology; assay type: functional; summary of the method: as §2
# [14] = Bioavailability in Sprague-Dawley rat at 20 mg/kg, po; assay type: ADME, organism-based; settings: Sprague-Dawley, in vivo
# [15] = tested on: Haemophilus influenzae; test: Antibacterial activity against Haemophilus influenzae by micro-broth technology; assay type: functional; summary of the method: as §1
# [16] = tested on: Rattus norvegicus; test: Effect on hematology in Sprague-Dawley rat assessed as decrease in red blood cells at 200 mg/kg/day, po after 14 days; assay type: ADME, organism-based; design: route oral; scale not given: the % may be the effect or the level left; settings: in vivo, 336 h
# Summary of the method: (§3)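 Female Sprague-Dawley rats received vehicle or drug by oral gavage daily for 14 days, at doses of 40-1000 (mg/kg)/day across the studies. End points were moribundity or lethality, hematology (RBC, hemoglobin, hematocrit, reticulocytes), bone marrow M:E ratio and plasma AUC(0-24).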
# [17] = tested on: Rattus norvegicus; test: Effect on hematology in Sprague-Dawley rat assessed as decrease in hemoglobin at 200 mg/kg/day, po after 14 days; assay type: ADME, organism-based; design: route oral; scale not given: the % may be the effect or the level left; settings: in vivo, 336 h; summary of the method: as §3
# [18] = tested on: Rattus norvegicus; test: Effect on hematology in Sprague-Dawley rat assessed as decrease in reticulocytes at 200 mg/kg/day after 14 days; assay type: ADME, organism-based; design: scale not given: the % may be the effect or the level left; settings: in vivo, 336 h; summary of the method: as §3
# [19] = tested on: Rattus norvegicus; test: Effect on hematology in Sprague-Dawley rat assessed as increase in hematocrit at 200 mg/kg/day, po after 14 days; assay type: ADME, organism-based; design: route oral; settings: in vivo, 336 h
# [20] = tested on: Staphylococcus aureus; test: Antibacterial activity against […] in po dosed CD1 mouse systemic infection model assessed as mortality after 7 days; assay type: functional
# [21] = AUC (0 to 24 hrs) in Sprague-Dawley rat plasma at 40 mg/kg/day after 14 days; assay type: ADME, organism-based; design: dose 40 mg/kg/day, time < 24 hr; summary of the method: as §3
# [22] = tested on: Staphylococcus; test: Bacteriostatic activity against Staphylococcus after 48 hrs by time kill study; assay type: functional, organism-based
# [23] = tested on: Staphylococcus aureus; test: Antibacterial activity against methicillin-resistant Staphylococcus aureus SA1417 in po dosed CD1 mouse systemic infection model assessed as mortality after 7 days; assay type: functional
# [24] = tested on: Enterococcus; test: Bacteriostatic activity against Enterococcus after 48 hrs by time kill study; assay type: functional, organism-based
# [25] = tested on: Streptococcus pneumoniae; test: Bactericidal activity against Streptococcus pneumoniae after 48 hrs by time kill study; assay type: functional, organism-based
# Summary of the method: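 Time-kill study: bacteria exposed continuously to drug at 2-16× the MIC and sampled over 48 h to assess eradication.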
# [26] = AUC (0 to 24 hrs) in Sprague-Dawley rat plasma at 200 mg/kg/day, po after 14 days; assay type: ADME, organism-based; design: dose 200 mg/kg/day, time < 24 hr, route oral; summary of the method: as §3
# [27] = tested on: Rattus norvegicus; test: Toxicity in Sprague-Dawley rat at 1000 mg/kg/day, po after 14 days; assay type: organism-based; design: route oral; settings: in vivo, 336 h; summary of the method: as §3
# [28] = tested on: Streptococcus pyogenes; test: Antibacterial activity against Streptococcus pyogenes C203 by micro-broth technology; assay type: functional
Compound,MIC [1],IC50 [2],PD50 [3],clearance [4],AUC [5],Vd [6],MIC90 [7],Cmax [8],IC50 [9],half-life [10],MIC90 [11],MIC90 [12],MIC90 [13],bioavailability [14],MIC [15],further results
NC(=O)[C@H]1CN(c2ccc(C3CCS(=O)(=O)CC3)c(F)c2)C(=O)O1,> 8 µg/mL,105 µM,2.1 mg/kg,12.9 mL/min/kg,8620 ng·h/mL,1.11 L/kg,2 µg/mL,1880 ng/mL,5.89 µM,1.58 h,2 µg/mL,4 µg/mL,2 µg/mL,40%,> 8 µg/mL,–
CC(=O)NC[C@H]1CN(c2ccc(N3CCOCC3)c(F)c2)C(=O)O1 [LINEZOLID],–,53 µM,3.1 mg/kg,–,–,–,4 µg/mL,–,3.6 µM,–,1 µg/mL,4 µg/mL,2 µg/mL,–,–,Activity [16]: 9%; Activity [17]: 9%; Activity [18]: 97%; Activity [19]: -9%; PD50 [20]: 5 mg/kg; AUC at 24 h [21]: 105000 ng·h/mL; Activity [22]: Active; PD50 [23]: 6.25 mg/kg; Activity [24]: Active; Activity [25]: Active; AUC at 24 h [26]: 666000 ng·h/mL; Activity [27]: Toxic; MIC [28]: 4 µg/mL
NC(=O)[C@H]1CN(c2cc(F)c(N3CCOCC3)c(F)c2)C(=O)O1,> 8 µg/mL,63 µM,6.7 mg/kg,–,–,–,4 µg/mL,–,17 µM,–,4 µg/mL,8 µg/mL,8 µg/mL,–,> 8 µg/mL,–
NC(=O)[C@H]1CN(c2cc(F)c(C3CC[S+]([O-])CC3)c(F)c2)C(=O)O1 (some centres undefined),> 8 µg/mL,355 µM,1.1 mg/kg,12.8 mL/min/kg,15400 ng·h/mL,0.83 L/kg,2 µg/mL,4690 ng/mL,3.6 µM,2.24 h,2 µg/mL,2 µg/mL,2 µg/mL,65%,> 8 µg/mL,–

# From ChEMBL document CHEMBL1138317, “Antibacterial oxazolidinones possessing a novel C-5 side chain. (5R)-trans-3-[3-Fluoro-4- (1-oxotetrahydrothiopyran-4-yl)phenyl]-2- oxooxazolidine-5-carboxylic acid amide (PF-00422602), a new lead compound” (J Med Chem, 2007)
